Activity calls are given as the source filed them. The calls are words filed in the database; no cut-off is given here.
What was measured:
[1] = Selectivity ratio of IC50 for cytotoxicity against human PBMC cells to IC50 for antiproliferative activity against human HepG2 cells; format: toxicity, cell-based; details: read-out: Ratio IC50
[2] = system: K562; experiment: Induction of cell cycle arrest in human K562 cells assessed as accumulation at S phase at 0.5 uM after 48 hrs by propidium iodide staining based flow cytometric analysis (reference value: 44.73 to 45.96%); format: functional
[3] = system: K562; experiment: Induction of cell cycle arrest in human K562 cells assessed as accumulation at S phase at 1 uM after 48 hrs by propidium iodide staining based flow cytometric analysis (reference value: 44.73 to 45.96%); format: functional
[4] = system: K562; experiment: Induction of cell cycle arrest in human K562 cells assessed as accumulation at G1 phase at 2 uM after 48 hrs by propidium iodide staining based flow cytometric analysis (reference value: 43.24 to 43.37%); format: functional
[5] = system: K562; experiment: Induction of cell cycle arrest in human K562 cells assessed as accumulation at G2 phase at 2 uM after 48 hrs by propidium iodide staining based flow cytometric analysis (reference value: 10.96 to 12.03%); format: functional
[6] = system: HepG2; experiment: Induction of cell cycle arrest in human HepG2 cells assessed as accumulation at G1 phase at 0.5 uM after 48 hrs by propidium iodide staining based flow cytometric analysis (reference value: 49.46 to 50.3%); format: functional
Summary of the method: (§1)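 HepG2 cells were treated with 0, 0.50, 1.0 or 2.0 test agent for 48 h. Cells were washed in cold PBS and fixed in 70% ethanol at −20 °C overnight. DNA-content distribution was measured by flow cytometry. Mean ± SD, three independent experiments.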

[7] = system: HepG2; experiment: Induction of cell cycle arrest in human HepG2 cells assessed as accumulation at G2 phase at 0.5 uM after 48 hrs by propidium iodide staining based flow cytometric analysis (reference value: 16.48 to 16.97%); format: functional; summary of the method: as §1
[8] = system: HepG2; experiment: Induction of cell cycle arrest in human HepG2 cells assessed as accumulation at G1 phase at 1 uM after 48 hrs by propidium iodide staining based flow cytometric analysis (reference value: 49.46 to 50.3%); format: functional; summary of the method: as §1
[9] = system: HepG2; experiment: Induction of cell cycle arrest in human HepG2 cells assessed as accumulation at G1 phase at 2 uM after 48 hrs by propidium iodide staining based flow cytometric analysis (reference value: 49.46 to 50.3%); format: functional; summary of the method: as §1
[10] = system: HepG2; experiment: Induction of cell cycle arrest in human HepG2 cells assessed as accumulation at S phase at 2 uM after 48 hrs by propidium iodide staining based flow cytometric analysis (reference value: 33.22 to 33.58%); format: functional
[11] = system: K562; experiment: Induction of apoptosis in human K562 cells assessed as nuclear fragmentation after 24 to 48 hrs by Hoechst 33258 staining based fluorescence microscopic method; format: functional, cell-based; details: dose 1-4 µM, time 24-48 hrs
Summary of the method: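 K562 cells were exposed to 1.0, 2.0 or 4.0 test agent, with DMSO as vehicle control, for 24 h and 48 h. They were harvested, washed twice in PBS and stained with Hoechst 33258 (0.5 mg/mL in PBS) for 30 min in darkness. Slides were viewed by fluorescence microscopy with a DAPI filter. Three random fields of about 200 nuclei per sample were scored as % apoptotic nuclei. Three independent experiments.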

[12] = system: K562; experiment: Induction of apoptosis in human K562 cells assessed as viable cells at 0.5 uM after 48 hrs by annexin V FITC and propidium iodide staining based flow cytometric analysis (reference value: 96.76%); format: functional; details: read-out: Activity
[13] = system: K562; experiment: Induction of apoptosis in human K562 cells assessed as viable cells at 1 uM after 48 hrs by annexin V FITC and propidium iodide staining based flow cytometric analysis (reference value: 96.76%); format: functional; details: read-out: Activity
[14] = system: K562; experiment: Induction of apoptosis in human K562 cells assessed as late apoptotic cells at 1 uM after 48 hrs by annexin V FITC and propidium iodide staining based flow cytometric analysis (reference value: 0.42%); format: functional
[15] = system: K562; experiment: Induction of apoptosis in human K562 cells assessed as viable cells at 2 uM after 48 hrs by annexin V FITC and propidium iodide staining based flow cytometric analysis (reference value: 96.76%); format: functional; details: read-out: Activity
[16] = system: HepG2; experiment: Induction of apoptosis in human HepG2 cells assessed as late apoptotic cells at 0.5 uM after 48 hrs by annexin V FITC and propidium iodide staining based flow cytometric analysis (reference value: 3.17%); format: functional
[17] = system: HepG2; experiment: Induction of apoptosis in human HepG2 cells assessed as late apoptotic cells at 1 uM after 48 hrs by annexin V FITC and propidium iodide staining based flow cytometric analysis (reference value: 3.17%); format: functional
[18] = system: HepG2; experiment: Induction of apoptosis in human HepG2 cells assessed as late apoptotic cells at 2 uM after 48 hrs by annexin V FITC and propidium iodide staining based flow cytometric analysis (reference value: 3.17%); format: functional
[19] = system: HepG2; experiment: Induction of apoptosis in human HepG2 cells assessed as necrotic cells at 2 uM after 48 hrs by annexin V FITC and propidium iodide staining based flow cytometric analysis (reference value: 0.89%); format: functional
[20] = system: K562; experiment: Induction of mitochondrial membrane potential loss in human K562 cells after 48 hrs by JC1 staining based flow cytometric analysis; format: functional, cell-based; details: dose 0.5-2 µM
Summary of the method: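 K562 and HepG2 cells in 6-well plates were exposed for 48 h at 0, 0.50, 1.0 and 2.0 µM, with DMSO vehicle control. After trypsinization, cells were stained with JC-1 (0.5 mg/mL) at 37 °C in darkness for 30 min, then washed with PBS. Membrane potential was read by flow cytometry. Mean ± SD, three independent experiments.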

[21] = system: K562; experiment: Induction of apoptosis in human K562 cells assessed as down regulation of procaspase-3 at 1 uM after 24 hrs by chemiluminescence based apoptosis array method; format: functional, cell-based
Summary of the method: (§2)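 K562 cells were treated with 1 test agent for 24 h. Diluted total-cell lysates were applied to a human apoptosis antibody array covering 35 apoptosis-related proteins for 24 h. Unbound protein was washed off, and arrays were probed with a biotinylated detection antibody for 1 h. Relative expression was read from chemiluminescent signal by digital imaging.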

[22] = system: K562; experiment: Induction of apoptosis in human K562 cells assessed as decrease in XIAP protein expression at 1 uM after 24 hrs by chemiluminescence based apoptosis array method; format: functional, cell-based; summary of the method: as §2
[23] = system: K562; experiment: Induction of apoptosis in human K562 cells assessed as decrease in livin protein expression at 1 uM after 24 hrs by chemiluminescence based apoptosis array method; format: functional, cell-based; summary of the method: as §2
[24] = system: L02; experiment: Cytotoxicity against human L02 cells assessed as cell viability after 72 hrs by MTT assay; details: L02, 72 h
[25] = Cytotoxicity against human PBMC cells assessed as cell viability after 72 hrs by MTT assay
[26] = system: B16; experiment: Antiproliferative activity against mouse B16 cells assessed as reduction in cell viability after 72 hrs by MTT assay; details: B16, 72 h
[27] = system: MCF7; experiment: Antiproliferative activity against human MCF7 cells assessed as reduction in cell viability after 72 hrs by MTT assay; details: MCF7, 72 h
[28] = system: HepG2; experiment: Antiproliferative activity against human HepG2 cells assessed as reduction in cell viability after 72 hrs by MTT assay; details: HepG2, 72 h

Q: With `C=C1C(=O)[C@]23[C@H](OC(=O)CCC(=O)OCCCCCCOc4ccc(-c5cc(=S)ss5)cc4)[C@H]1CC[C@H]2[C@@]12CO[C@@]3(O)[C@@H](O)[C@@H]1C(C)(C)CC[C@@H]2OC(C)=O` as the compound, how does the selectivity ratio [1] read?
A: 20

Q: And the Activity [2]?
A: 50.32%

Q: And the Activity [3]?
A: 55.54%

Q: What about the Activity [4] of the same compound?
A: 29.97%

Q: And the Activity [5]?
A: 7.39%

Q: And the Activity [6]?
A: 55.35%

Q: And the Activity [7]?
A: 13.24%

Q: And the Activity [8]?
A: 61.39%

Q: What about the Activity [9] of the same compound?
A: 65.1%

Q: What about the Activity [10] of the same compound?
A: 28.3%

Q: And the Activity [11]?
A: Dose-dependent effect

Q: And the viability at 0.5 µM [12]?
A: 87%

Q: And the viability at 1 µM [13]?
A: 79.1%

Q: And the Activity [14]?
A: 8.38%

Q: What about the viability at 2 µM [15] of the same compound?
A: 47.4%

Q: And the Activity [16]?
A: 10.09%

Q: And the Activity [17]?
A: 12.72%

Q: And the Activity [18]?
A: 37.6%

Q: What about the Activity [19] of the same compound?
A: 4.42%

Q: What about the Activity [20] of the same compound?
A: Dose-dependent effect

Q: What about the Activity [21] of the same compound?
A: Active

Q: What about the Activity [22] of the same compound?
A: Active

Q: What about the Activity [23] of the same compound?
A: Active

Q: And the IC50 [24]?
A: 17.6 µM

Q: And the IC50 [25]?
A: > 50 µM

Q: What about the IC50 [26] of the same compound?
A: 12.9 µM

Q: And the IC50 [27]?
A: 16.1 µM

Q: And the IC50 [28]?
A: 2.57 µM

Reference: ChEMBL document CHEMBL4706489, “Hydrogen sulfide releasing oridonin derivatives induce apoptosis through extrinsic and intrinsic pathways” (Eur J Med Chem, 2020)
